9 compounds from ChEMBL document CHEMBL5230162 (RSC Med Chem, 2023) can be followed below.

Values after ≈ are worked out from the molar mass of the structure shown. Active and inactive are the calls of the source. No cut-off for these calls is given here.

A short description of series [1]: Binding affinity to human ASGPR assessed as equilibrium dissociation constant by surface plasmon resonance spectroscopy.
A short description of series [2]: Solubility of the compound in water incubated for 15 mins under shaking conditions by UV spectrophotometry. Format: physicochemical.
The target in series [3] is T1, 3-hydroxy-3-methylglutaryl-coenzyme A reductase (Homo sapiens) (UniProt P04035).
T1 sequence (whole entry): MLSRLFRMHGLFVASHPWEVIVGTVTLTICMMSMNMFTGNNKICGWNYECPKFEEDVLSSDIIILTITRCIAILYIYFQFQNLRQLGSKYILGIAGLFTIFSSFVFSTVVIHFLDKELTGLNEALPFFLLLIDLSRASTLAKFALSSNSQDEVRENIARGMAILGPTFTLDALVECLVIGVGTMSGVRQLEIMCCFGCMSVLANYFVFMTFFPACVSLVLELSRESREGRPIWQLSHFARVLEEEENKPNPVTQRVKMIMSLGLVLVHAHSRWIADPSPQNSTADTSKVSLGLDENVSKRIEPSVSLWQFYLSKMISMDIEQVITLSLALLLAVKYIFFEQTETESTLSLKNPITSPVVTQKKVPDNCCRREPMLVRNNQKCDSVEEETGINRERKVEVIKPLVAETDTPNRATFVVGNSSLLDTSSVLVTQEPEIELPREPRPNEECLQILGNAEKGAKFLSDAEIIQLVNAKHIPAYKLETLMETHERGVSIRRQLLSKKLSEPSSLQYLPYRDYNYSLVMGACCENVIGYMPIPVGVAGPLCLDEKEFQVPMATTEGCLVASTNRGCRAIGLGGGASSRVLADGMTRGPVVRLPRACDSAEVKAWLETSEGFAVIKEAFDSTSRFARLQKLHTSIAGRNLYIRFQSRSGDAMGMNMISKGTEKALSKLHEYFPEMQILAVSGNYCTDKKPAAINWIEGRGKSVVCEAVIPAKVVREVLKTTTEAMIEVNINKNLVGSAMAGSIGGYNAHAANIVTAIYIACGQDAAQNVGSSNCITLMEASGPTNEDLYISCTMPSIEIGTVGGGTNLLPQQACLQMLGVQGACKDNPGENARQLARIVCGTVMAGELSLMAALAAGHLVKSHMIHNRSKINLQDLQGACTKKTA
Kind of series: Inhibition of HMG-CoA reductase (unknown origin) in neutral aqueous media. A digest of the protocol: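 HMG-CoA reductase kit assay. Compounds were 0.1 mM working solutions made from 0.01 M DMSO stocks diluted in water; 2 μL of each added per well. NADPH consumption followed as absorbance at 340 nm every 20 s for up to 10 min. Activity calculated from the NADPH extinction coefficient. Run in triplicate.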

Series [4] is described as follows: Stability of the compound in acetate buffer at pH 5 measured for 24 hrs by HPLC-MS analysis. Format: physicochemical. To be noted: pH 5, 24 h. The essentials: (§1)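 Incubated at 37 °C. Aliquots taken at 0, 0.5, 1, 2, 4, 8 and 24 h and quenched in cold methanol, stored at −20 °C, centrifuged, and the supernatant analysed by HPLC-MS.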
In series [5] the target is T1, 3-hydroxy-3-methylglutaryl-coenzyme A reductase (Homo sapiens). Description: Inhibition of HMG-CoA reductase (unknown origin) in presence of cathepsin B. A digest of the protocol: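 Compound (40 μM final) incubated for 24 h at 37 °C with recombinant cathepsin B (30 nM final) in 0.1 M sodium acetate pH 3.6, 100 mM NaCl, 1 mM EDTA, 0.6% DMSO. 5 μL of the mixture then tested in the HMG-CoA reductase kit assay: absorbance at 340 nm every 20 s for up to 10 min, in triplicate. Controls: enzyme-only buffer and compound without protease.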

Series [6] in a line: Stability of the compound in acetate buffer at pH 5 measured after 24 hrs by HPLC-MS analysis. It counts as physicochemical. Conditions: pH 5, 24 h. The essentials:
as §1

Series [7] is described as follows: Stability of the compound in PBS buffer at pH 7.4 measured after 24 hrs by HPLC-MS analysis. Format: physicochemical. To be noted: pH 7.4, 24 h. The essentials:
as §1

Series [8] in a line: Solubility of the compound in water incubated for 15 mins under shaking conditions by UV spectrophotometry relative to atorvastatin. It counts as physicochemical. To be noted: buffer, 0.25 h. A digest of the protocol: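 Excess compound shaken strongly in 1 ml water for 15 min, then filtered or centrifuged. 50 μL of the saturated solution diluted into 1 mL methanol. Absorbance read at 290 nm and concentration taken from standard curves.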

For `CC(=O)N[C@@H]1[C@@H](O)[C@@H](O)[C@@H](CO)O[C@@H]1O`, in series [1], the Kd (usually the equilibrium constant for the complex coming apart) came out at 4500 nM.
With `CC(=O)N[C@@H]1[C@@H](O)[C@@H](O)[C@@H](CO)O[C@H]1n1cc(COC(=O)C[C@H]2C[C@@H](CCn3c(-c4ccc(F)cc4)c(-c4ccccc4)c(C(=O)Nc4ccccc4)c3C(C)C)OC(C)(C)O2)nn1`, in series [2], the solubility (usually the concentration that dissolves in the medium under given conditions) at 0.25 h stood at 30 µM (≈ 26.5 µg/mL). The Kd in series [1] is 0.15 nM.
In series [2], `CC(=O)N[C@@H]1[C@@H](O)[C@@H](O)[C@@H](CO)O[C@H]1n1cc(COC(=O)C[C@H](O)C[C@H](O)CCn2c(-c3ccc(F)cc3)c(-c3ccccc3)c(C(=O)Nc3ccccc3)c2C(C)C)nn1` gave a solubility at 0.25 h of 200 µM (≈ 169 µg/mL). For the same compound, the Kd in series [1] came to 48 nM. For the same compound, the “inhibition (active/not active)” value in series [3] was “Active”. In addition, the Stability result in series [4] is on record as “Stable”.
In turn, `CC(=O)N[C@H]1[C@H](OCCn2cc(COC(=O)C[C@H]3C[C@@H](CCn4c(-c5ccc(F)cc5)c(-c5ccccc5)c(C(=O)Nc5ccccc5)c4C(C)C)OC(C)(C)O3)nn2)O[C@H](CO)[C@H](O)[C@@H]1O` registered a solubility at 0.25 h in series [2] of 50 µM (≈ 46.4 µg/mL). Further, in series [1], the Kd is 0.33 nM. Moreover, the “inhibition (active/not active)” value in series [3] is “Active”.
In the case of `CC(=O)N[C@H]1[C@H](OCCn2cc(COC(=O)C[C@H](O)C[C@H](O)CCn3c(-c4ccc(F)cc4)c(-c4ccccc4)c(C(=O)Nc4ccccc4)c3C(C)C)nn2)O[C@H](CO)[C@H](O)[C@@H]1O`, the concentration in solution in series [2] (solubility at 0.25 h) was 320 µM (≈ 284 µg/mL). Also, the Kd in series [1] was 79 nM. Moreover, the Stability entry in series [4] is recorded as “Stable”.
`CC[C@H](C)C(=O)O[C@H]1C[C@H](O)C=C2C=C[C@H](C)[C@H](CC[C@@H](O)C[C@@H](O)CC(=O)O)[C@H]21`: the inhibition result in series [5] is “Active”.
`CC(=O)N[C@H]1[C@H](OCCn2cc(CNC(=O)C[C@H](O)C[C@H](O)CCn3c(-c4ccc(F)cc4)c(-c4ccccc4)c(C(=O)Nc4ccccc4)c3C(C)C)nn2)O[C@H](CO)[C@H](O)[C@@H]1O`: the concentration in solution in series [2] (solubility at 0.25 h) was 540 µM (≈ 478 µg/mL). The Kd in series [1] is 161 nM. In series [3], the “inhibition (active/not active)” value was “inactive”. In series [5], the inhibition entry was “Active”. The Stability result in series [6] and in series [7] was “Stable” each time. Further, the fold change (FC) in series [8] came out at 5.
As to `CC(=O)N[C@@H]1[C@@H](O)[C@@H](O)[C@@H](CO)O[C@H]1n1cc(CNC(=O)C[C@H](O)C[C@H](O)CCn2c(-c3ccc(F)cc3)c(-c3ccccc3)c(C(=O)Nc3ccccc3)c2C(C)C)nn1`, the concentration in solution in series [2] (solubility at 0.25 h) was 450 µM (≈ 379 µg/mL). Also, the Kd in series [1] amounted to 113 nM. Also, in series [3], the “inhibition (active/not active)” value was “inactive”. Further, the inhibition result in series [5] was “Active”. Further, the Stability entry in series [6] and in series [7] was “Stable” each time. In series [8], this compound came in with a fold change (FC) of 4.
Consider `CC(=O)N[C@H]1[C@H](OCCNC(=O)C[C@H](O)C[C@H](O)CCn2c(-c3ccc(F)cc3)c(-c3ccccc3)c(C(=O)Nc3ccccc3)c2C(C)C)O[C@H](CO)[C@H](O)[C@@H]1O`, for which the solubility at 0.25 h in series [2] came out at 430 µM (≈ 346 µg/mL). For the same compound, in series [1], the Kd turned out to be 69 nM. Besides, the “fold change (FC)” value in series [8] is recorded as 4.
